Assay results of several laboratories.
Lines come from different studies, so protocols differ.
Target: Mitogen-activated protein kinase kinase kinase 5 (MAP3K5, Homo sapiens, UniProt Q99683)
Sequence (Q99683 1-1374, as in one of the studies): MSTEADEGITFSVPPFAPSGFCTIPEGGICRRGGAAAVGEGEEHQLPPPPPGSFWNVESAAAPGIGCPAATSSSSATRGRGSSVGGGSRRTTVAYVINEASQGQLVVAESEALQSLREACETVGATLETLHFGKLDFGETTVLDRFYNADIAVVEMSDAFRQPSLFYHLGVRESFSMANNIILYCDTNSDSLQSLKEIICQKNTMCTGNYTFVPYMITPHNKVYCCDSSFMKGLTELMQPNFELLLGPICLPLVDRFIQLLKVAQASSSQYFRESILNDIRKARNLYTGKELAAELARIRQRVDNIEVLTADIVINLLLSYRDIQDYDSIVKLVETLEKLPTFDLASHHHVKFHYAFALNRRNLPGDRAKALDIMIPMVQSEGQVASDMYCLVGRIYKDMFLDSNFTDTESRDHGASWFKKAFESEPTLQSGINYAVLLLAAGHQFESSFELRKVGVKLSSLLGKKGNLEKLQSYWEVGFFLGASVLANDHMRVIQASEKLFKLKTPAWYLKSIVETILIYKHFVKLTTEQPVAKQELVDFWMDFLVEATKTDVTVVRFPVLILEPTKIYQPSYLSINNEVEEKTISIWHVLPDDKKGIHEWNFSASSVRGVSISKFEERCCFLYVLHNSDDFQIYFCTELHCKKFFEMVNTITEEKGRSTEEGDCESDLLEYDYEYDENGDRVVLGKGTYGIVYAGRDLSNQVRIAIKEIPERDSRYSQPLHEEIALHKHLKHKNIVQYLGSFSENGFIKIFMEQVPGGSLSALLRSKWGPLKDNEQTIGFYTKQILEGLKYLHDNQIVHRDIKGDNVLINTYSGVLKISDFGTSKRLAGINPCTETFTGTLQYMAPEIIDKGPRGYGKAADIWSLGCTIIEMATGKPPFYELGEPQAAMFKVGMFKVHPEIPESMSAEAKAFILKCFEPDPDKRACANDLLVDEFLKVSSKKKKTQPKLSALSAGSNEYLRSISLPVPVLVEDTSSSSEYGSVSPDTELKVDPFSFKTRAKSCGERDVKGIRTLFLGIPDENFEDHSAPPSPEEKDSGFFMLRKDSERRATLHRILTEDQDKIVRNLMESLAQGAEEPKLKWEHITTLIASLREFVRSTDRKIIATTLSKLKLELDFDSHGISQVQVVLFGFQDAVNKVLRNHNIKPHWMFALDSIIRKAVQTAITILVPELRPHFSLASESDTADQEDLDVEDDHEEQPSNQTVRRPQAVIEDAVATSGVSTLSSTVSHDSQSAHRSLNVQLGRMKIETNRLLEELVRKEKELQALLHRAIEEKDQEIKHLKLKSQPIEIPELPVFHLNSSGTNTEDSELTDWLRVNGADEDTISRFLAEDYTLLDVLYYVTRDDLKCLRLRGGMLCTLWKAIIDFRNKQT

| Structure (SMILES) | effect on | mode | technique | tested at | measurement | result |
| --- | --- | --- | --- | --- | --- | --- |
| COc1ncccc1-c1cnn2ccc(N3CCN(C(=O)OC(C)C)CC3)nc12 | binding | – | competition with immobilised ligand | 1 µM | remaining binding | 73% |
| Nc1ncc(-c2nc(N3CCOCC3)nc(N3CCOCC3)n2)c(C(F)F)n1 | binding | – | competition with immobilised ligand | 10 µM | remaining binding | 92% |
| Cn1cncc1[C@@](O)(COc1ccc(C#N)cc1-c1ccc(OC(F)(F)F)cc1)c1ccc(C#N)cc1 | cell-free assay | – | competition with immobilised ligand | 1 µM | remaining binding | 91% |
| CC(C)(C)c1cc(C=C(C#N)C#N)cc(Br)c1O | enzyme activity | inhibitor | – | 0.5 µM | remaining activity | 100% |
| Cn1cc(-c2cc(F)cc(N3CCn4c(cc5c4CCCC5)C3=O)c2CO)cc(Nc2ccc(N3CCN(C4COC4)CC3)cn2)c1=O | enzyme activity | inhibitor | – | 0.1 µM | inhibition | 2% |
| N#CC1(c2ccccn2)CCN(Cc2cc(C(=O)O)c(=O)n3ccccc23)CC1 | cell-free assay | – | competition with immobilised ligand | 1 µM | remaining binding | 75% |
| COc1cc(Nc2ncc(F)c(Nc3ccc4c(n3)NC(=O)C(C)(C)O4)n2)cc(OC)c1OC | binding | – | competition with immobilised ligand | 10 µM | inhibition | 0% |
| O=c1[nH]c2ccccc2n1C1CCN(Cc2ccc(-c3[nH]c4cc5ncnc5cc4nc3-c3ccccc3)cc2)CC1 | cell-free assay | – | – | 0.5 µM | remaining signal | 93.8% |
| Cn1cc(-c2cccc(N3CCc4c(sc5c4CC(C)(C)C5)C3=O)c2CO)cc(Nc2ccncn2)c1=O | enzyme activity | inhibitor | – | 1 µM | inhibition | 14% |
| Cc1nn(C)cc1-c1nc2c(N3CCN(Cc4ccc(Cl)cc4)CC3)c(Cl)cnc2[nH]1 | binding | – | competition with immobilised ligand | 1 µM | remaining binding | 100% |
